Compounds with a hit are over-represented: about 2% of the library has one in this group of screens.
CAL PDZ FP-1 – CAL PDZ peptide-binding inhibitors, primary screen, biochemical, fluorescence polarization, Cer-tagged CAL PDZ, HTS; AID 504414, 2011; Golgi-associated PDZ and coiled-coil motif-containing protein (Homo sapiens), Q9HD26; inhibition, % at 20 µM; purified CAL PDZ, TMR-peptide fluorescence polarization, 1 h; 330,000 tested, 0.02% active;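 active = highest replicate inhibition of at least 40%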
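Material: tagged CAL PDZ protein CerCALP, purified; buffer or medium: sodium phosphate/NaCl buffer pH 7.4 with TCEP, IgG, Thesit; also added: fluorescent TMR peptide probe; schedule: 1 h incubation at room temperature before polarization reading; technique: fluorescence polarization from S- and P-plane intensities, G-factor corrected; control set: unlabelled peptide and DMSO controls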
CAL PDZ FP-2 – untagged CAL PDZ binding inhibitors, primary screen, biochemical, fluorescence polarization, HTS; inhibition, % at 24.9 µM; purified CAL PDZ, TMR-peptide fluorescence polarization, 1 h; Golgi-associated PDZ and coiled-coil motif-containing protein (Homo sapiens), Q9HD26; 300,000 tested, 0.92% active;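 active = mean inhibition of at least 30% with at least half of replicates also reaching 30%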
PKA-R2B activ – activators of PKA-R2B holoenzyme, primary screen, biochemical, fluorescence polarization, Cy5-IP20, human. PKA-R2B holoenzyme dissociation; R2B truncated from residue 108, S112A mutant; 0% DMSO only, 100% 113 µM cGMP. activation, % at 11.4 µM. 340,000 tested, 0.079% active;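 active = activation above a cutoff set at the mean over all compounds plus 3 SD, cut at about 18% in these data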;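 also: higher means more holoenzyme dissociation and a rise in polarization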
Target sequence (P31323 whole entry, looked up, other chains not shown, the tested form may be a part): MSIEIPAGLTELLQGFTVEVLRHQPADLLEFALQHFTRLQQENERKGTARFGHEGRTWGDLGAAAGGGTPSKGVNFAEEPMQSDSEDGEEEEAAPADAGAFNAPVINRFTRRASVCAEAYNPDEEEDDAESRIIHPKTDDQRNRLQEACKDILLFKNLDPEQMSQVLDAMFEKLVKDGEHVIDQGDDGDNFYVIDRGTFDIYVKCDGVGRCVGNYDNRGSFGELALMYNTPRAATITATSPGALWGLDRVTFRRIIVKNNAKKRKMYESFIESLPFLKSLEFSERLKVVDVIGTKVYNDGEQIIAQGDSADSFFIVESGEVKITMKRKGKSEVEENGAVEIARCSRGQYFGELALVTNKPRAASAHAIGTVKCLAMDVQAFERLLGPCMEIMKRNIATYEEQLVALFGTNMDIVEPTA
PKA-R1A act – activators of PKA-R1A holoenzyme, primary screen, biochemical, fluorescence polarization, Cy5-IP20, bovine R1A, mouse PKAc; cAMP-dependent protein kinase type I-alpha regulatory subunit (Bos taurus) + …; PKA-R1A dissociation; scaled: DMSO 0%, 113 µM cGMP 100%; 340,000 tested, 0.083% active; activation, % at 11.4 µM;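 active = percent activation above the mean of all tested compounds plus 3 SD, cut at about 19% in these data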;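 also: higher means more PKAc released from R1A so a rise in polarization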
dFosB act – activators of delta FosB homodimer, primary screen, biochemical, fluorescence polarization, TAMRA-CDK5 oligo, single point; Protein FosB (Mus musculus), P13346; purified delta FosB; percent of positive-control signal above neutral wells; activation, % at 25 µM; 340,000 tested, 0.99% active; AID 493131, 2011;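 active = mean activation above about 17%, with every replicate also reaching it, limit read from the data, passing the limit was not always enough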
NTR1 agonist – agonists of human NTR1, primary screen, imaging, U2OS cells, beta-arrestin-GFP, high content | Neurotensin receptor type 1 (Homo sapiens), P30989 | NTR1-U2OS beta-arrestin-GFP spot imaging, agonist mode | activation, % at 20 µM | 330,000 tested, 0.17% active | AID 493036, 2011;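 active = activation at or above 40% of the spot to cytoplasm intensity ratio, with at least 20 cells analyzed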
Of the large screens only hits and unclear results are named; the others gave an inactive call.

S=c1nc[nH]c2c1ncn2C1CCCC1	none (no result: NTR1 agonist)
CCC1CCC(C(=O)NC(C(=O)NCCc2ccc(S(N)(=O)=O)cc2)C(C)C)CC1 (centres undefined)	dFosB act 73
CCN1CCCc2cc(CN(CCN3CCOCC3)C(=S)Nc3cccc(C)c3)ccc21	CAL PDZ FP-2 53
O=c1ccc(-c2nc3ccccc3n2Cc2ccc(Cl)cc2)c[nH]1	CAL PDZ FP-2 41 (no result: CAL PDZ FP-1)
COc1ccc(CCN2CC(=O)NC(=O)C2)cc1OC	none (no result: CAL PDZ FP-1, CAL PDZ FP-2, dFosB act, NTR1 agonist)
CC(NC(=O)c1ccccc1)c1nnc(SCC(=O)NC2=NCCS2)n1C (centres undefined)	none (no result: CAL PDZ FP-2)
CCn1cc(CN2CCCC(C(=O)Nc3cccc(-n4cccn4)c3)C2)cn1 (centres undefined)	none (no result: CAL PDZ FP-1, CAL PDZ FP-2, dFosB act, NTR1 agonist)
COc1ccc(CN2CCNC(=O)C2CC(=O)NC2CCCC2)cc1OC (centres undefined)	none
O=C(NC1CCCC1)c1ccc(Cn2c(=O)[nH]c3ccsc3c2=O)cc1	none
CCN(C(=O)CN1C(=O)/C(=C/c2ccccc2F)SC1=S)C1CCS(=O)(=O)C1 (centres undefined)	CAL PDZ FP-2 75.3
COc1ccc(C(=O)CSc2nnc(CNC(=O)c3ccccc3)o2)cc1	CAL PDZ FP-2 52
O=C(CSc1ccccc1)N1CCCC(Nc2ccccc2)C1 (centres undefined)	CAL PDZ FP-2 60.9
CCOc1cc(S(=O)(=O)NCc2ccccn2)c(C)cc1C	none (no result: CAL PDZ FP-1, CAL PDZ FP-2, PKA-R2B activ, PKA-R1A act, dFosB act)
CC(=O)C1=NOC(CNC(=O)c2c(-c3ccccc3Cl)noc2C)C1 (centres undefined)	CAL PDZ FP-2 45
Cc1ccc(-c2nc3cccnc3o2)cc1NC(=O)COc1ccc(Cl)cc1C	none
O=C(OCC(=O)N1CCOCC1)c1ccc[nH]c1=O	CAL PDZ FP-1 125
O=C(c1cccs1)N1CCN(c2cc(Cl)ccc2Cl)CC1	none
S=C(Nc1ccccc1Cl)NC1CCC(NC(=S)Nc2ccccc2Cl)CC1 (centres undefined)	CAL PDZ FP-2 31
Cc1cc(=O)oc2c(C)c(OC(C)C(=O)NCCN3CCOCC3)ccc12 (centres undefined)	none
Cc1ccc(S(=O)(=O)N(C)Cc2ccc(C(=O)N/N=C/c3ccc(OC(F)F)cc3)cc2)cc1	none
C[C@H](NC(=O)c1[nH]cnc1C(=O)Nc1ccccc1)c1ccccc1	none
Cc1cccc(OCC(=O)Nc2nc3ccc([N+](=O)[O-])cc3s2)c1C	none
N#CC1(NC(=O)COC(=O)c2cc(=O)[nH]c3ccccc23)CCCCC1	CAL PDZ FP-2 32
COc1cc(S(=O)(=O)Nc2ccc(C(=O)NCC(=O)O)cc2)ccc1NC(C)=O	CAL PDZ FP-2 68
Cc1nc(COc2ccc(C(=O)NCc3ccccc3CN3CCCCC3)cc2)cs1	none
Cc1cc(C)n(Cc2ccccc2Cl)n1	CAL PDZ FP-2 41 (no result: CAL PDZ FP-1)
NS(=O)(=O)c1ccc(NC(=O)c2cc(Cl)ccc2Cl)cc1	none
O=C(Cc1ccccc1F)NCC(c1ccco1)N1CCCCC1 (centres undefined)	none
CCCc1cc(-c2nc(N)ncc2-c2ccc3c(c2)OCCCO3)c(O)cc1OC	NTR1 agonist 49
Cc1cc(/C=N/Nc2ccc([N+](=O)[O-])cn2)c(C)n1-c1ccccc1	dFosB act 22
COc1cc(OCC(=O)NC(C)C)cc2c1C(=O)O[C@@H](C)CCCC(=O)CCCCC2	CAL PDZ FP-2 46 (no result: CAL PDZ FP-1)
O=C(CC(c1ccccc1)C1CCCCC1=O)c1ccccc1 (centres undefined)	CAL PDZ FP-2 32 (no result: NTR1 agonist)
COCCNC(=O)c1cn(CCOC)c(=O)c2c1c1ccccc1n2C	CAL PDZ FP-2 49.0
CN(c1ccccc1)S(=O)(=O)c1ccc(NC(=O)c2ccccc2C(=O)O)cc1	none
O=C1CC(=C(c2ccccc2)c2ccccc2)C(=O)N1CCCN1CCN(c2cccc(Cl)c2)CC1	none
CN(C(=O)COC(=O)Cc1ccc(Br)cc1)c1c(N)n(Cc2ccccc2)c(=O)[nH]c1=O	none (no result: CAL PDZ FP-1, CAL PDZ FP-2, dFosB act, NTR1 agonist)
O=C(NCc1ccc(-c2csnn2)cc1)C1CC1	none (no result: CAL PDZ FP-2, PKA-R2B activ, PKA-R1A act)
COc1cccc(C=Nc2ccccc2C(=O)Nc2nccs2)c1OC	none (no result: CAL PDZ FP-2)
Cc1ccc(S(=O)(=O)N(C)C)cc1NC(=O)C(C)OC(=O)c1cc[n+]([O-])cc1 (centres undefined)	none
CCOC(=O)COc1coc(CN2CCN(c3ccc(F)cc3)CC2)cc1=O	CAL PDZ FP-2 40.9
Cc1ccccc1-n1nc2c(c1NC(=O)C1CC1)CS(=O)(=O)C2	none (no result: CAL PDZ FP-1, CAL PDZ FP-2, dFosB act, NTR1 agonist)
COc1cc2c(cc1OC)C(COc1ccc3c(C)cc(=O)oc3c1)N(C(=O)c1ccco1)CC2 (centres undefined)	dFosB act inconclusive
COc1cc(NC(=O)C2=COCCO2)c(OC)cc1Cl	none
Cc1ccc(-c2nn(-c3cc(N4CCNCC4)ccc3[N+](=O)[O-])c(=O)c3ccccc23)cc1	dFosB act 35.0
Cc1cc2oc(=O)cc(CN3CCOCC3)c2cc1C(C)C	CAL PDZ FP-2 62
CCCCn1c(N)c(N(CC)C(=O)c2cc(S(=O)(=O)N3CCCCCC3)ccc2OC)c(=O)[nH]c1=O	none
COc1ccc(N2C[C@H](C)[C@@H](CC(=O)Nc3ccc(Br)cc3)C2=O)cc1	none (no result: CAL PDZ FP-1, CAL PDZ FP-2, dFosB act, NTR1 agonist)
Cc1ccsc1C(=O)N/N=C/C=C/c1ccccc1[N+](=O)[O-]	CAL PDZ FP-2 79
CCC(C)NC(=O)CC(c1ccccc1)c1cc(C)ccc1O (centres undefined)	CAL PDZ FP-2 34
COc1ccc(C2c3[nH]c4ccccc4c3CCN2Cc2cccn2-c2ncccn2)cc1C (centres undefined)	dFosB act 32.2
O=C(Cc1nnc(NC(=O)Nc2ccc(F)cc2)s1)NCc1ccccc1	none (no result: CAL PDZ FP-1, CAL PDZ FP-2, PKA-R2B activ, PKA-R1A act, dFosB act)
Cc1ccc(C2C(C#N)=C(N)Oc3n[nH]c(-c4cccs4)c32)cc1 (centres undefined)	none
CCN(Cc1ccc(N(C)C)cc1)C(C)C(=O)Nc1ccc(S(=O)(=O)N2CCCC2)cc1 (centres undefined)	CAL PDZ FP-2 60
C=CCNCCCCOc1ccc(OCC)cc1	CAL PDZ FP-2 45 (no result: CAL PDZ FP-1)
